A selection: hits, their analogues and other compounds. The true share with any hit is near 1.2%.
Efa HMGR inh – E. faecalis class II HMG-CoA reductase inhibition | purified E. faecalis HMGR, NADPH absorbance 340 nm kinetic | 190,000 compounds, 0.41% hits | inhibition, % at 10 µM;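 active = inhibition above a set limit, the median over all tested compounds plus 3 SD, cut at about 9.5% in these data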;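 also: enzyme runs in reverse so mevalonate oxidation gives rising NADPH absorbance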
INS promoter inh – TRM-6 insulin promoter activity inhibition | TRM-6 cells (human fetal islet line), insulin promoter-eGFP reporter, imaging; reporter expression induced with tamoxifen | inhibition, % at 2 µM | 130,000 compounds, 0.9% hits | AID 1273;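 active = inhibition above the mean plus 3 SD, with well images judged a real hit on visual review, cut at about 60% in these data, passing the limit was not always enough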
TNAP inh no acc – TNAP (human) inhibition, acceptor-free conditions. purified TNAP, CDP-star luminescence, 30 min. 200,000 compounds, 0.26% hits. AID 1012. inhibition, % at 20 µM. P05186;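 active = tissue-nonspecific alkaline phosphatase inhibition above about 50% at 20 µM in the single-dose screen, limit read from the data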
Target sequence (P05186 whole entry, looked up): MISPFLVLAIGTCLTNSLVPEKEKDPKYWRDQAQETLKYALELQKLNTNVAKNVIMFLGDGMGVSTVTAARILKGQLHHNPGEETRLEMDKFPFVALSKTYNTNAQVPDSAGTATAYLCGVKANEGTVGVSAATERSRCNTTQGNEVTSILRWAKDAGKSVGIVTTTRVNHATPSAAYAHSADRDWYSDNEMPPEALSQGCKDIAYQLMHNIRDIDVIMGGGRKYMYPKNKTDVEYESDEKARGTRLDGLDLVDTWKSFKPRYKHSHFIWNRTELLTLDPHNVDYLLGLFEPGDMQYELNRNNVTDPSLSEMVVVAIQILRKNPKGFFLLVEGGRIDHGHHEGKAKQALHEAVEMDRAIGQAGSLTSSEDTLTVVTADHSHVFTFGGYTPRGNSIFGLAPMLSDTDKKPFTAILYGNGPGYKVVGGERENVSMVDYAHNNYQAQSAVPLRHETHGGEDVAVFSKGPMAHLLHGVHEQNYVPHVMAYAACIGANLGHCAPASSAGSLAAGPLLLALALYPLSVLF
TNAP act hi DEA – TNAP (human) activation, high acceptor. 200,000 tested, under 10 active. activation factor at 20 µM. purified TNAP, CDP-star luminescence, 1 M DEA, 30 min; stronger effect = higher value; 0 = EDTA background, 1 = DMSO-only activity. P05186. AID 1136;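 active = activation factor at least 2 at 20 µM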
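system = human TNAP | amount = enzyme diluted 1/800 final | reagent = 100 µM CDP-star substrate | signal = luminescent substrate turnover signal | dosing = one dose, 20 µM | benchmarks = EDTA negative control, DMSO positive control | measure = activation factor | timing = 30 min reaction, room temperature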
TNAP inh hi DEA – blocks human TNAP under high phosphate acceptor concentration. purified TNAP, CDP-star luminescence, 1 M DEA. inhibition, % at 20 µM. 200,000 compounds, 0.03% hits. AID 1135;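 active = over 50% inhibition of tissue-nonspecific alkaline phosphatase at 20 µM in the single-dose screen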
Of the large screens only hits and unclear results are named; the others gave an inactive call.

O=C(c1cc(F)ccc1F)C1CCCN(CCCc2ccccc2)C1 (stereo not given)	Efa HMGR inh 9.6 (no result: INS promoter inh)
Cc1ccc(N2CCN(CCc3ccccc3)CC2)cc1	none
COc1ccc(C(=O)C2CCCN(Cc3cnc(C)s3)C2)c(OC)c1 (stereo not given)	Efa HMGR inh 16 (no result: INS promoter inh)
O=c1[nH]c2ccccc2n1CCCN1CCC(n2c(=O)[nH]c3cc(Cl)ccc32)CC1	TNAP inh no acc 70
COc1cc(/C=C/[N+](=O)[O-])ccc1O	TNAP inh no acc 53
COc1ccc(CN2C(=O)NC(=O)/C(=C\c3ccco3)C2=O)cc1	Efa HMGR inh 12
CC(Cc1ccccc1)NC(=O)Cc1ccc(N(C)C)cc1 (stereo not given)	Efa HMGR inh 11
CC(=O)Nc1ccccc1OP1(=O)COc2ccccc2OC1	INS promoter inh 77
COc1ccc(N2C(=O)CC(N3CCC(n4c(=O)[nH]c5ccccc54)CC3)C2=O)cc1 (stereo not given)	none
Oc1ccc(/C=N/NP(=S)(c2ccccc2)c2ccccc2)cc1O	TNAP inh no acc 77
CCOc1ccc2nc(N=Nc3c(O)[nH]c(=S)[nH]c3=O)sc2c1	TNAP inh hi DEA 53 (no result: INS promoter inh)
O=c1c2ccccc2nc(N2CCCC2)n1-c1ccc(Cl)cc1	none (no result: INS promoter inh)
CCn1c(O)c(C(=O)CC2NCCc3ccccc32)c(=O)n(CC)c1=S (stereo not given)	none (no result: INS promoter inh)
COc1ccc(C(=O)c2nc3ccccc3n2C(C)C)cc1	none
O=[N+]([O-])/C(Cl)=C1\NCCN1Cc1ccc(Cl)nc1	Efa HMGR inh 14 (no result: INS promoter inh)
O=C(C1CC(=O)N(C2CCCCC2)C1)N1CCC2(CC1)OCCO2 (stereo not given)	none
CNCC(C)c1ccccc1 (stereo not given)	none (no result: INS promoter inh)
CC(Cc1ccccc1)NC(=O)/C=C/c1ccc(Cl)cc1 (stereo not given)	none (no result: INS promoter inh)
CC1CN(CCc2ccccc2)CC(C)O1 (stereo not given)	INS promoter inh 70
O=[N+]([O-])/C=C1/NCCN1Cc1ccc(Cl)nc1	none (no result: INS promoter inh)
O=c1[nH]c(=S)n(Cc2ccc(F)cc2)c(O)c1C=NCc1cccnc1	none
O=C(c1cc(F)ccc1F)C1CCCN(Cc2cccc(Cl)c2)C1 (stereo not given)	none (no result: INS promoter inh)
Cc1c2cnn(CC(=O)N3CCC4(CC3)OCCO4)c(=O)c2c(C)n1Cc1ccccc1F	Efa HMGR inh 12
CCN1CCN(C(=O)Cc2ccccc2OC)CC1	Efa HMGR inh 14 (no result: INS promoter inh)
COc1ccccc1CN1CCN(C(=O)COc2ccccc2)CC1	none
CC(C)(C)c1ccc(O)c(CN2CCN(c3ccccc3)CC2)c1	INS promoter inh 82
Nc1cc(Cl)c2nonc2c1[N+](=O)[O-]	none
O=C(NCc1cccnc1)C(Cl)(Cl)Cl	none
CC1=C(C(=O)N2CCC3(CC2)OCCO3)C2(CCC(C)CC2)OC1=O (stereo not given)	INS promoter inh 73
Cc1cccc(-n2c(O)c(C=Nc3ccc(Br)cn3)c(=O)[nH]c2=O)c1	none
COc1ccc(C2N(c3cc(C)on3)C(=O)C3CCCN32)cc1 (stereo not given)	none
COc1ccc(Cn2c(O)c(/C=N/NC(=O)c3ccccc3)c(=O)[nH]c2=O)cc1	TNAP inh no acc 71
CSc1ccc(C(=O)C2CCCN(Cc3cnc(SC)nc3)C2)cc1 (stereo not given)	none (no result: INS promoter inh)
O=[N+]([O-])c1ccc(N2CCNCC2)cc1Sc1ccccn1	none
COc1cccc(-n2c(/C=C/c3ccc(O)c(O)c3)nc3ccccc3c2=O)c1	TNAP inh no acc 84 (no result: INS promoter inh)
COc1ccc(CN2C(=O)NC(=O)/C(=C\c3cc(OC)c(OC)c(OC)c3)C2=O)cc1	none
O=C1CC(C(=O)N2CCC3(CC2)OCCO3)CN1CCc1ccccc1 (stereo not given)	INS promoter inh 80
CC1(C)N=C(c2ccccc2)[C@@H]2C(c3ccc([N+](=O)[O-])cc3)N21 (stereo not given in full)	none
Oc1cc2c(cc1O)[C@H]1c3ccccc3CN[C@@H]1CC2	TNAP inh no acc 92 (no result: INS promoter inh)
Cc1ccc(-n2c(O)c(/C=N/c3ncc(Br)cc3Br)c(=O)[nH]c2=O)cc1	Efa HMGR inh 10.0

Screening data from PubChem BioAssay.
